This is an account of results in ChEMBL document CHEMBL1158112, “A nitrogen-containing 3-alkyl-1,4-benzoquinone and a gomphilactone derivative from Embelia ribes” (J Nat Prod, 2006).

The target of experiment [1] is Prothrombin (Homo sapiens) (UniProt P00734). Description: Inhibition of thrombin at 50 uM.
The next experiment deals with A549. Description: Cytotoxicity against human A549 cells after 96 hrs by MTT assay. The experiment is classed as functional, cell-based. To be noted: A549, 96 h. The procedure, abridged:
(§1)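 Cells grown in RPMI1640 with 10% FBS, 100 units/mL penicillin and 100 µg/mL streptomycin, at 37 °C in humidified 5% CO2. Seeded at 1200 cells/well; compounds added after 24 h at five concentrations (final DMSO 0.1%), triplicate wells.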
For orientation: Tetrazolium assays rely on reduction of a dye to a coloured formazan, in cell work by metabolically active cells.

Another experiment deals with A2780. Description: Cytotoxicity against human A2780 cells after 96 hrs by MTT assay. The experiment is classed as functional, cell-based. To be noted: A2780, 96 h. In outline:
as §1

The subject of a further experiment is Bel-7402. Description: Cytotoxicity against human Bel-7402 cells after 96 hrs by MTT assay. To be noted: Bel-7402, 96 h. The experiment is classed as functional, cell-based. The procedure, abridged:
as §1

In the next experiment the test system is BGC-823. Description: Cytotoxicity against human BGC-823 cells after 96 hrs by MTT assay. To be noted: BGC-823, 96 h. The experiment is classed as functional, cell-based. In outline: as §1
In the next experiment the test system is HCT-8. Description: Cytotoxicity against human HCT8 cells after 96 hrs by MTT assay. To be noted: HCT-8, 96 h. It counts as functional, cell-based. The procedure, abridged:
as §1

For experiment [2], the target named is T1, Tyrosine-protein phosphatase non-receptor type 1 (Homo sapiens) (UniProt P18031).
T1 sequence (whole entry): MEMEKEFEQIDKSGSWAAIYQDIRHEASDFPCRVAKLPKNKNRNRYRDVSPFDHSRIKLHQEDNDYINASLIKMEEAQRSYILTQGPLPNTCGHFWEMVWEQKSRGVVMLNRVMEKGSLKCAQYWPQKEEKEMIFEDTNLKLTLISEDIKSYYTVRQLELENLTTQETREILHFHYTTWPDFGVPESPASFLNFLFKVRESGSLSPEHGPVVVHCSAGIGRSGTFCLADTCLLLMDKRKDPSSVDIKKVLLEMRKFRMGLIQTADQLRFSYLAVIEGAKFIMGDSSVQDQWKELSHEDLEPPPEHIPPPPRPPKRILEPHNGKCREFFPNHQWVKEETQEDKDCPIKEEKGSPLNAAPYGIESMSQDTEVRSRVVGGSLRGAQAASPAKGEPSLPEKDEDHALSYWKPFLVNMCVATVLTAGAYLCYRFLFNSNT
Description: Inhibition of PTP1B at 50 uM.

SMILES strings stand for the structures. The source made the active and inactive calls. The rule behind the calls is not given here.

On to `COc1cc([C@H]2c3c(cc(OC)c(O)c3OC)C[C@@H](CO)[C@@H]2CO[C@@H]2O[C@H](CO)[C@@H](O)[C@H](O)[C@H]2O)cc(OC)c1O`, for which the result in experiment [1] and in experiment [2] was inactive. The concentration for half-maximal inhibition (IC50) with A549, with A2780, in the experiment with Bel-7402, in the experiment with BGC-823 and in the experiment on HCT-8 was above 10 mg/L throughout.
On to `CC[C@H](CC[C@@H](C)[C@H]1CC[C@H]2[C@@H]3CC=C4C[C@@H](O[C@@H]5O[C@H](CO)[C@@H](O)[C@H](O)[C@H]5O)CC[C@]4(C)[C@H]3CC[C@]12C)C(C)C` [SITOGLUSIDE], for which the result in experiment [1] and in experiment [2] was inactive. The IC50 in the experiment with A549, in the experiment with A2780, with Bel-7402, with BGC-823 and in the experiment with HCT-8 was above 10 mg/L throughout.
As to `CCCCCCCCCCCCCC1=C(O)/C(=C2\C(=O)Oc3c2cc(O)c(O)c3CCCCCCCCCCCCC)OC1=O`, the result in experiment [1] and in experiment [2] was inactive. The IC50 in the experiment with A549, in the experiment on A2780, with Bel-7402, with BGC-823 and with HCT-8 was above 10 mg/L in each case.
Regarding `CCCCCCCCCCCCCCCc1cc(O)cc(O)c1` [CARDOL], the result in experiment [1] and in experiment [2] was inactive. Besides, the 50% inhibitory concentration (IC50) was 1.43 µM in the experiment on A549; 1.31 µM in the experiment with A2780; 1.93 µM in the experiment with Bel-7402; 1.74 µM in the experiment with BGC-823; 1.48 µM with HCT-8.
On to `COc1cc(O)cc(OC)c1O[C@@H]1O[C@H](CO)[C@@H](O)[C@H](O)[C@H]1O` [LEONURISIDE], for which the outcome in experiment [1] and in experiment [2] was inactive. Besides, the IC50 with A549, with A2780, with Bel-7402, in the experiment on BGC-823 and in the experiment with HCT-8 was above 10 mg/L each time.
For the molecule `CCCCC/C=C\C/C=C\CCCCCCCc1cc(O)cc(O)c1`, the result in experiment [1] and in experiment [2] was inactive. The 50% inhibitory concentration (IC50) was 1.42 µM in the experiment on A549; 1.57 µM in the experiment with A2780; 1.91 µM in the experiment on Bel-7402; 1.79 µM with BGC-823; 1.54 µM in the experiment with HCT-8.
As to `COc1cc(O[C@@H]2O[C@H](CO)[C@@H](O)[C@H](O)[C@H]2O)cc(OC)c1O` [KOABURASIDE], the outcome in experiment [1] and in experiment [2] was inactive. For the same molecule, the IC50 with A549, with A2780, with Bel-7402, with BGC-823 and in the experiment with HCT-8 was above 10 mg/L in each case.
For `CCCCCCCCCCCCCC1=C(O)C(=O)C=C(O)C1=O` [Rapanone], the result in experiment [1] and in experiment [2] was inactive. Besides, the IC50 with A549 is 1.58 µM; in the experiment with A2780 it was 1.82 µM; in the experiment on Bel-7402, 1.46 µM; in the experiment with BGC-823, 1.89 µM; with HCT-8 it was 1.52 µM.
On to `CCCCCc1cc(O)cc(OC)c1`, for which the result in experiment [1] and in experiment [2] was inactive. In addition, the half-inhibitory concentration (IC50) in the experiment on A549, in the experiment on A2780, in the experiment on Bel-7402, in the experiment with BGC-823 and in the experiment with HCT-8 was above 10 mg/L in each case.
As to `Oc1cc(O)c2c(c1)O[C@H](c1ccc(O)c(O)c1)[C@@H](O)C2` [CIANIDANOL], the result in experiment [1] and in experiment [2] was inactive. Besides, the IC50 in the experiment with A549, with A2780, with Bel-7402, in the experiment on BGC-823 and in the experiment on HCT-8 was above 10 mg/L in each case.
As to `CCCCCCCCCCCCCC1=C(O)C(=O)C=C(NCCCC(=O)O)C1=O`, the outcome in experiment [1] and in experiment [2] was inactive. Besides, the IC50 in the experiment with A549, in the experiment on A2780, with Bel-7402, in the experiment with BGC-823 and in the experiment with HCT-8 was above 10 mg/L each time.
In the case of `CCCCCCCC/C=C\CCCCCCCc1cc(O)cc(O)c1`, the outcome in experiment [1] and in experiment [2] was inactive. Besides, the IC50 in the experiment on A549 amounted to 0.46 µM; in the experiment on A2780, 1.06 µM; in the experiment with Bel-7402 it was 1.07 µM; with BGC-823 it was 1.43 µM; in the experiment on HCT-8, 0.78 µM.
With `CC[C@@]1(O)C(=O)OCc2c1cc1n(c2=O)Cc2cc3c(CN(C)C)c(O)ccc3nc2-1` [TOPOTECAN], the 50% inhibitory concentration (IC50) in the experiment with A549 came out at 3.5 µM; in the experiment with A2780, 1.2 µM; with Bel-7402, 1.4 µM; in the experiment on BGC-823, 3.8 µM; in the experiment with HCT-8, 1.2 µM.
Consider `CC[C@H](CC[C@@H](C)[C@H]1CC[C@H]2[C@@H]3CC=C4C[C@@H](O)CC[C@]4(C)[C@H]3CC[C@]12C)C(C)C` [BETA-SITOSTEROL], for which the result in experiment [1] and in experiment [2] was inactive. The IC50 with A549, with A2780, in the experiment with Bel-7402, with BGC-823 and in the experiment with HCT-8 was above 10 mg/L in each case.

The IC50 is the concentration needed to halve the response being measured. A higher IC50 goes with weaker potency in that assay.
